From PubChem
RORa inhibitor: blocks the human nuclear receptor RORA; 65,000 tested, 0.43% active; CHO-K1 Gal4-RORA LBD luciferase reporter, luminescence; inhibition, % at 10 µM; AID 561;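 active = inhibition above the mean of all tested compounds plus 3 SD, cut at about 52% in these data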
Target sequence (P35398 whole entry, looked up, the tested form may be a part): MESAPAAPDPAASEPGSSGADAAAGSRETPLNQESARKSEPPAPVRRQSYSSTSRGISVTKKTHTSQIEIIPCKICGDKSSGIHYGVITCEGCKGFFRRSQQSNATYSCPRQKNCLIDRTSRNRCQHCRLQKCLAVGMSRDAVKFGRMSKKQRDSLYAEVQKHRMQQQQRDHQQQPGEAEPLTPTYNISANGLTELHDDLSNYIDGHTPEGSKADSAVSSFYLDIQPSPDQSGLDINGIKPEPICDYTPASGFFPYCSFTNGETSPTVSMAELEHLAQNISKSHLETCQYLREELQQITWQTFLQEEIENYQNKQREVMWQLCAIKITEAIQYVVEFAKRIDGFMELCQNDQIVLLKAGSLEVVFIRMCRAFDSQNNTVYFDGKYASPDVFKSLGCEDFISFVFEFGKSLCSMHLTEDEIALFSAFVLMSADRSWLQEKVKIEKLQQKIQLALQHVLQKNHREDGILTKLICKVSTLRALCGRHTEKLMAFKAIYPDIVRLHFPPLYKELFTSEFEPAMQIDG
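Material: transiently transfected CHO-K1 cells, Gal4-DBD/human RORA-LBD fusion plus 5xGal4-luciferase reporter; doses: single concentration per compound, 10 µM final; incubation: 20 h at 37 °C; detection: luminescence from basal luciferase reporter expression; read-out: % inhibition of basal luciferase versus +RORA/-RORA DMSO controls; replication: tested once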
Hits are given with their value; – = inactive. This excerpt belongs to a sample that is enriched for hits.

SMILES	RORa inhibitor
O=C(Nc1ccc2nc3n(c(=O)c2c1)CCCCC3)c1ccccn1	–
Cn1c(=O)cc(OCCCC(=O)NCc2ccc3c(c2)OCO3)c2ccccc21	–
NC(=O)C1CCN(C(=O)c2cc(S(=O)(=O)N3CCOCC3)c(Cl)cc2Cl)CC1	–
CCN(C(=O)c1cccs1)c1nnc(-c2ccncc2)s1	–
O=C(CSc1nnnn1C1CCCCC1)NCc1ccc2c(c1)OCO2	–
COc1ccc(CCNC(=O)CSc2nc(-c3ccco3)cc(C(F)(F)F)n2)cc1OC	–
CCOC(=O)c1sc2nc(NC(=O)c3cccs3)sc2c1C	–
O=c1c2[nH]c3ccccc3c2ncn1C1CCCCC1	–
COc1ccc(CCn2c(=N)c(C#N)cc3c(=O)n4ccccc4nc32)cc1	–
Cc1nc2nc(-c3cccs3)cn2nc1C	–
CCCOc1ccccc1C1CC(=O)Nc2cc3c(cc21)OCCO3 (centres undefined)	60
O=C(CSC1=NCCS1)Nc1ccnc2ccccc12	73
Cc1ccc(S(=O)(=O)N(CC(=O)N2CCCC2)C2CCCCC2)cc1	–
COc1ccc(Nc2nc(C)c3ccccc3n2)cc1	–
c1ccc(OCCCn2nnc(-c3ccc(N4CCOCC4)cc3)n2)cc1	–
Oc1c(CN2CCN(c3ccccn3)CC2)cc(Cl)c2cccnc12	60
COc1cc(C(=S)N2CCCCC2)ccc1OCC(=O)N1CCCC1	–
Nc1ccc2oc(-c3cc(Br)ccc3Cl)nc2c1	58
CCOc1ccc2oc(-c3ccccc3)c(C(=O)N3CCN(CCO)CC3)c2c1	–
Nc1nc(Cl)nc2c1ncn2[C@H]1C[C@H](O)[C@@H](CO)O1	69
O=C(c1ccc(Cn2c(=O)[nH]c3ccccc3c2=O)cc1)N1CCN(c2ccccc2)CC1	–
CCC(C)Nc1nc(OC)nc(N(C)C#N)n1 (centres undefined)	–
CSc1ncccc1C(=O)OCc1ccccc1F	–
COc1ccc(CC(=O)n2c(CC#N)nc3ccccc32)cc1OC	–
c1ccc(-c2nnc(N3CCN(c4ccccn4)CC3)c3ccccc23)cc1	–
SMILES	RORa inhibitor
Cc1ccc2nc(Nc3ccc4[nH]c(=O)[nH]c4c3)c(-n3nc(C)cc3C)nc2c1	–
Cc1occc1-c1nnc(SCC(=O)N2c3ccccc3CCc3ccccc32)n1C	–
COc1ccc(-n2c(C)cc(C(=O)Cn3c(NCCO)nc4ccccc43)c2C)cc1	–
CCCC(=O)Nc1nc(-c2ccc3c(c2)OCCO3)cs1	–
O=C(CC1Oc2ccccc2NC1=O)NCc1ccccc1 (centres undefined)	–
O=C(c1ccc(Cl)cc1)N1CCCCC(Sc2nnc(-c3ccc4c(c3)OCO4)o2)C1=O (centres undefined)	76
CN(C)c1ccc(C2=NOC(CN3C(=O)c4ccccc4S3(=O)=O)C2)cc1 (centres undefined)	–
COc1cc(/C=N/O)ccc1OCc1ccc(C(=O)O)cc1	89
CC1CN(C(=O)CN2C(=O)NC3(CCCCCCC3)C2=O)CC(C)O1 (centres undefined)	–
O=C1Nc2cc(Cl)cnc2N2CCCC12 (centres undefined)	–
Cc1cc(C)n2nc(SCC(=O)NCc3ccco3)nc2n1	–
O=C(c1ccc(-c2nnc(-c3ccccc3)o2)cc1)N1CCCCCC1	–
COc1cc(CSc2nnnn2-c2ccc(C)cc2)cc(OC)c1OC	72
CCCCC(=O)Nc1ccc(C(=O)N2CCCC(C(=O)OCC)C2)cc1 (centres undefined)	–
O=C(OCc1nc2ccccc2s1)c1cccs1	–
COc1ccc(CCC(=O)NCc2cnn(C)c2)cc1	–
OCCNc1nc(OCC(F)(F)F)nc(N2CCN(C34CC5CC(CC(C5)C3)C4)CC2)n1	–
CCOC(=O)c1[nH]c(C)c(C(=O)Nc2ccccc2F)c1C	–
O=C(CSc1nccc2ccccc12)N1CCN(Cc2ccc3c(c2)OCO3)CC1	–
CC1CCN(C(=O)CSc2ccc3nnc(-c4ccccc4)n3n2)CC1	–
O=C(Sc1nnc(-c2ccccc2)o1)N1c2ccccc2Sc2ccccc21	–
COc1ccc(-n2c(SCCC(=O)O)nnc2-c2ccncc2)cc1	–
CCOc1ccccc1Nc1ncnc2ccccc12	–
COc1ccc(OC)c(NC(=O)CSc2nnnn2-c2ccc3c(c2)OCO3)c1	79.9
COC(=O)c1nnn(CC(=O)Nc2cccc(Cl)c2)c1C(=O)OC	–
SMILES	RORa inhibitor
CCOC(=O)N1CCN(C(=O)CCc2ccc(S(=O)(=O)NCCc3ccccc3)cc2)CC1	–
Cn1c(N)c(C(=O)COC(=O)c2cccs2)c(=O)n(C)c1=O	–
O=C(NCc1ccncc1)c1cccc(F)c1	–
CCC1SC2=NC(C)=C(C(=O)OC)C(c3cccs3)N2C1=O (centres undefined)	–
Cn1c(=O)oc2cc(S(=O)(=O)NCC3CCCO3)ccc21 (centres undefined)	–
Cc1cccc(NC(=O)CSc2nnc(-c3ccc(S(=O)(=O)N4CCOCC4)cc3)n2C)c1	–
CCN(C(=O)c1ccc(C(C)(C)C)cc1)c1nnc(Cn2nnc3ccccc32)s1	66.2
CCOC(=O)COc1ccc2c(c1)C(=O)CC(C)(C)O2	–
COc1nc(-c2ccccc2)cc(-c2ccc(OC)c(OC)c2)n1	–
CS(=O)(=O)c1nc(-c2ccco2)cc(C(F)(F)F)n1	54
CC#CCCCC(=O)Nc1cccc(C(=O)O)c1	–
CCOC(=O)CS(=O)(=O)c1nc(-c2ccccc2)cc(C(F)(F)F)n1	60.2
CCCCn1c(SCC(=O)N2CCN(c3ccccc3)CC2)nc2ccsc2c1=O	–
CCNC(=O)c1nc[nH]c1C(=O)NCC	–
Cn1cc(S(=O)(=O)NCc2cccs2)c(=O)n(C)c1=O	–
CCCCN(C)C(=O)C1CCC(=O)N(c2cc(OC)c(OC)c(OC)c2)C1c1ccc(OC)cc1 (centres undefined)	–
CC1CCN(C(=O)CN2C(=O)c3ccccc3S2(=O)=O)CC1	–
Cc1ccc(C2=Nc3ccccc3NC(C)(c3ccc(C)o3)C2)o1 (centres undefined)	–
CCSc1cc(C2C(C#N)=C(N)OC(C)=C2C(=O)OC)c(C)o1 (centres undefined)	–
CCOc1ccc(OCc2cccc(C(=O)O)c2)cc1	93.8
CCOc1ccccc1-n1c(COc2ccc(C)cc2)nnc1SCC(N)=O	–
COc1ccccc1-c1nn2c(C(F)(F)F)nnc2s1	–
CS(=O)(=O)c1nc(-c2cccs2)cc(C(F)(F)F)n1	78.2
Cc1cnc(NC(=O)COc2ccccc2Cl)s1	73.5
COc1ccc(-n2nnc3c(SCC(=O)NCc4ccco4)ncnc32)cc1	–
SMILES	RORa inhibitor
CN(C)c1ccc(-c2nc3ccccc3n2C)cc1	62
CC(C)C1=C2CCCCC2NC(=O)N1 (centres undefined)	–
Cn1c(=O)[nH]c(=O)c2c1nc(Sc1nc3ccccc3s1)n2Cc1ccccc1	–
CCN(Cc1ccccc1)S(=O)(=O)c1ccc(C(=O)Nc2nnc(-c3ccccc3OC)o2)cc1	–
O=C(N1CCN(Cc2ccc3c(c2)OCO3)CC1)C12CC3CC(CC(C3)C1)C2	–
NCCCCCc1nnc(SCc2ccccc2Cl)o1	56.7
Cc1ccc(-c2csc(NC(=O)c3ccno3)n2)cc1	–
OC1(c2ccc(F)cc2)CCN(Cc2ccccc2)C1 (centres undefined)	–
CCN1C(=O)NC(c2cccnc2)C(C(=O)OC)=C1C (centres undefined)	–
c1ccc(-c2nnc(SCc3cn4ccsc4n3)o2)cc1	–
Cc1ccc(C)c(-n2c(Cc3cc(=O)[nH]c(=O)[nH]3)nnc2SCC(=O)NCC2CCCO2)c1 (centres undefined)	–
O=C(NCCCN1CCOCC1)C1CC(=O)N(C2CCCCC2)C1 (centres undefined)	–
COc1ccc(-c2nnc(SCC(=O)NC(C)C)n2CC2CCCO2)cc1OC (centres undefined)	–
c1ccc(N2CCN(c3nc4cc5c(cc4s3)OCCO5)CC2)cc1	–
COc1ccc(N2CCN(Cc3nc4c(c(=O)[nH]c(=O)n4C)n3Cc3cccc(Cl)c3)CC2)cc1	–
Cc1nn(-c2nc3ccccc3s2)c(N)c1Sc1ccc(F)cc1	–
COc1ccc2cc3c(N)c(C(=O)N4CCCC4)sc3nc2c1	–
